SMILES strings stand for the structures. Activity calls are given as the source filed them. The calls are words filed in the database; no cut-off is given here.

Our source for the IC50, inhibition and Activity values is ChEMBL document CHEMBL1955735, “Tea catechins and flavonoids from the leaves of Camellia sinensis inhibit yeast alcohol dehydrogenase” (Bioorg Med Chem, 2012).

The nature of assay [1]: Inhibition of Saccharomyces cerevisiae alcohol dehydrogenase measured every 5 mins for 2 hrs by spectrophotometry. The procedure, abridged:
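Yeast ADH in a microplate. DMSO sample stocks were serially diluted in 10 mM PBS pH 7.4 and combined with ethanol (25% in PBS) and β-NAD⁺ (1.87 mM in PBS), both as added solutions. The mix was equilibrated 5 min at 24 °C, then ADH (1180 unit/L solution) was added and incubated 2 h at 24 °C. NADH was read at A340 every 5 min. IC50 was the concentration halving NADH versus the PBS control at 2 h. Run in triplicate, with disulfiram as positive control.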

Assay [2] deals with Radical scavenging activity. Nature of the assay: Antioxidant activity assessed as DPPH radical scavenging activity after 30 mins by spectrophotometry. Format: functional. The method, boiled down: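 Microplate DPPH assay: 30 min incubation at room temperature, then absorbance read at 517 nm. IC50 is the concentration giving a 50% drop in absorbance relative to the DPPH control solution.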
On the technique in general: Loss of DPPH colour is used to gauge radical scavenging.

Assay [3] is described as follows: Inhibition of aldehyde dehydrogenase.
The nature of assay [4]: Activation of aldehyde dehydrogenase.

Broadly, the IC50 is the midpoint of a concentration-inhibition curve. For `O=C(O[C@@H]1Cc2c(O)cc(O)cc2O[C@@H]1c1ccc(O)c(O)c1)c1cc(O)c(O)c(O)c1` [EPICATECHIN GALLATE], the IC50 in assay [1] is 65.5 µM; in assay [2], 1.5 µM. Besides, in assay [3], the inhibition result was “inactive”. The result in assay [4] was inactive.

On to `O=c1c(O[C@@H]2O[C@H](CO)[C@@H](O)[C@H](O)[C@H]2O)c(-c2cc(O)c(O)c(O)c2)oc2cc(O)cc(O)c12`, for which the IC50 in assay [1] was found to be 19.9 µM; in assay [2], 28 µM. Moreover, the inhibition result in assay [3] is “inactive”. For the same molecule, in assay [4], the outcome was inactive.

`COc1cc(C(=O)O[C@@H]2Cc3c(O)cc(O)cc3O[C@@H]2c2ccc(O)c(O)c2)cc(O)c1O`: the IC50 in assay [1] was found to be 44.1 µM; in assay [2], 10.8 µM. For the same molecule, the inhibition entry in assay [3] is “inactive”. In assay [4], the result was inactive.

`C[C@@H]1O[C@@H](OC[C@H]2O[C@@H](Oc3c(-c4ccc(O)cc4)oc4cc(O)cc(O)c4c3=O)[C@H](O)[C@@H](O)[C@H]2O)[C@H](O)[C@H](O[C@@H]2O[C@H](CO)[C@@H](O)[C@H](O)[C@H]2O)[C@H]1O`: the IC50 in assay [1] is 17.6 µM; in assay [2], above 100 µM. For the same molecule, the inhibition result in assay [3] was “inactive”. The outcome in assay [4] was inactive.

Regarding `O=C(O[C@@H]1Cc2c(O)cc(O)cc2O[C@@H]1c1cc(O)c(O)c(O)c1)c1cc(O)c(O)c(O)c1` [EPIGALOCATECHIN GALLATE], the results for the 50% inhibitory concentration (IC50) in assay [1] and in assay [2] were 42.8 µM and 8.3 µM, respectively. The inhibition result in assay [3] was “inactive”. Moreover, the outcome in assay [4] was inactive.

With `C[C@@H]1O[C@@H](OC[C@H]2O[C@@H](Oc3c(-c4ccc(O)c(O)c4)oc4cc(O)cc(O)c4c3=O)[C@H](O)[C@@H](O)[C@@H]2O)[C@H](O)[C@H](O[C@@H]2O[C@H](CO)[C@@H](O)[C@H](O)[C@H]2O)[C@H]1O`, the results for the IC50 in assay [1] and in assay [2] were 19.7 µM and 7.7 µM, respectively. Also, the inhibition result in assay [3] was “inactive”. The result in assay [4] was inactive.

Regarding `Oc1cc(O)c2c(c1)O[C@H](c1cc(O)c(O)c(O)c1)[C@H](O)C2` [EPIGALLOCATECHIN], the results for the IC50 in assay [1] and in assay [2] were 16.5 µM and 16.2 µM, respectively. The inhibition entry in assay [3] is “inactive”. Moreover, in assay [4], the result was inactive.

Consider `Cc1c(C)c2c(c(C)c1O)CC[C@@](C)(CCC[C@H](C)CCC[C@H](C)CCCC(C)C)O2` [ALPHA-TOCOPHEROL], for which the IC50 in assay [2] was determined as 11.4 µM.

Consider `O=c1c(O[C@@H]2O[C@H](CO)[C@H](O)[C@H](O)[C@H]2O)c(-c2cc(O)c(O)c(O)c2)oc2cc(O)cc(O)c12`, for which the concentration for half-maximal inhibition (IC50) in assay [1] is 18.2 µM; in assay [2], 3.5 µM. Further, in assay [3], the inhibition result was “inactive”. In addition, in assay [4], the outcome was inactive.

For `C[C@@H]1O[C@@H](OC[C@H]2O[C@@H](Oc3c(-c4ccc(O)c(O)c4)oc4cc(O)cc(O)c4c3=O)[C@H](OC(=O)/C=C/c3ccc(O)cc3)[C@@H](O[C@@H]3OC[C@H](O)[C@H](O)[C@H]3O)[C@@H]2O)[C@H](O)[C@H](O)[C@H]1O` [CAMELLIQUERCETISIDE C], the IC50 in assay [1] was found to be 46.7 µM; in assay [2] it was 31.9 µM. Further, the inhibition entry in assay [3] was “inactive”. The outcome in assay [4] was inactive.

With `O=C(/C=C/c1ccc(O)cc1)O[C@@H]1Cc2c(O)cc(O)cc2O[C@@H]1c1cc(O)c(O)c(O)c1`, the IC50 was 8 µM in assay [1] and 43.8 µM in assay [2]. Further, the inhibition result in assay [3] was “inactive”. In addition, the outcome in assay [4] was inactive.

As to `O=c1c(O[C@@H]2O[C@H](CO)[C@H](O)[C@H](O)[C@H]2O)c(-c2ccc(O)cc2)oc2cc(O)cc(O)c12` [TRIFOLIN], the IC50 in assay [1] is 70.3 µM; in assay [2] it was above 100 µM. Moreover, in assay [3], the inhibition entry was “inactive”. In addition, in assay [4], the result was inactive.

Regarding `CCN(CC)C(=S)SSC(=S)N(CC)CC` [DISULFIRAM], the IC50 in assay [1] came to 248 µM.

Turning to `C[C@@H]1O[C@@H](OC[C@H]2O[C@@H](Oc3c(-c4ccc(O)c(O)c4)oc4cc(O)cc(O)c4c3=O)[C@H](OC(=O)/C=C/c3ccc(O)cc3)[C@@H](O)[C@@H]2O)[C@H](O)[C@H](O[C@@H]2O[C@H](CO)[C@@H](O)[C@H](O)[C@H]2O)[C@H]1O` [CAMELLIQUERCETISIDE B], the IC50 is 13.7 µM in assay [1] and 22 µM in assay [2]. In addition, the inhibition result in assay [3] was “inactive”. Also, in assay [4], the outcome was inactive.

As for `O=C(/C=C\c1ccc(O)cc1)O[C@@H]1Cc2c(O)cc(O)cc2O[C@@H]1c1cc(O)c(O)c(O)c1`, the results for the IC50 in assay [1] and in assay [2] were 22.1 µM and 26.4 µM, respectively. Also, in assay [3], the inhibition result was “inactive”. Moreover, the result in assay [4] was inactive.

`C[C@@H]1O[C@@H](OC[C@H]2O[C@@H](Oc3c(-c4ccc(O)cc4)oc4cc(O)cc(O)c4c3=O)[C@H](O)[C@@H](O)[C@@H]2O)[C@H](O)[C@H](O)[C@H]1O` [NICOTIFLOROSIDE]: the IC50 in assay [1] is 40.4 µM; in assay [2] it was above 100 µM. Besides, in assay [3], the inhibition entry was “inactive”. Also, the result in assay [4] was inactive.

With `Oc1cc(O)c2c(c1)O[C@H](c1ccc(O)c(O)c1)[C@@H](O)C2` [CIANIDANOL], the IC50 in assay [1] is 21.1 µM; in assay [2] it was 4.3 µM. Also, the inhibition entry in assay [3] was “inactive”. The outcome in assay [4] was inactive.

Take `O=C(O[C@@H]1Cc2c(O)cc(O)cc2O[C@@H]1c1ccc(O)cc1)c1cc(O)c(O)c(O)c1`: the IC50 in assay [1] turned out to be 44.3 µM; in assay [2] it was 2.8 µM. Moreover, the inhibition result in assay [3] is “inactive”. In assay [4], the result was inactive.

As to `C[C@@H]1O[C@@H](OC[C@H]2O[C@@H](Oc3c(-c4ccc(O)c(O)c4)oc4cc(O)cc(O)c4c3=O)[C@H](OC(=O)/C=C/c3ccc(O)cc3)[C@@H](O[C@@H]3OC[C@H](O)[C@H](O)[C@H]3O)[C@@H]2O)[C@H](O)[C@H](O[C@@H]2O[C@H](CO)[C@@H](O)[C@H](O)[C@H]2O)[C@H]1O` [CAMELLIQUERCETISIDE A], the IC50 in assay [1] was determined as 17.3 µM; in assay [2], 19.8 µM. Also, the inhibition result in assay [3] was “inactive”. Moreover, the result in assay [4] was inactive.

For `Cn1c(=O)c2c(ncn2C)n(C)c1=O` [CAFFEINE], the IC50 is 197 µM in assay [1] and above 100 µM in assay [2]. Moreover, the inhibition result in assay [3] is “inactive”. Also, the outcome in assay [4] was inactive.

Consider `C[C@@H]1O[C@@H](OC[C@H]2O[C@@H](Oc3c(-c4ccc(O)c(O)c4)oc4cc(O)cc(O)c4c3=O)[C@H](O)[C@@H](O)[C@H]2O)[C@H](O)[C@H](O[C@@H]2O[C@H](CO)[C@@H](O)[C@H](O)[C@H]2O)[C@H]1O`, for which the results for the 50% inhibitory concentration (IC50) in assay [1] and in assay [2] were 41 µM and 30.1 µM, respectively. Further, the inhibition entry in assay [3] is “inactive”. In addition, the outcome in assay [4] was inactive.

Regarding `C[C@@H]1O[C@@H](OC[C@H]2O[C@@H](Oc3c(-c4ccc(O)c(O)c4)oc4cc(O)cc(O)c4c3=O)[C@H](OC(=O)/C=C/c3ccc(O)cc3)[C@@H](O)[C@@H]2O)[C@H](O)[C@H](O)[C@H]1O` [CAMELLIQUERCETISIDE D], the IC50 came to 41.5 µM in assay [1] and 29.2 µM in assay [2]. In addition, the inhibition result in assay [3] is “inactive”. The result in assay [4] was inactive.
